The record followed here is ChEMBL document CHEMBL1142706, “Synthesis and evaluation of (pyridylmethylene)tetrahydronaphthalenes/-indanes and structurally modified derivatives: potent and selective inhibitors of aldosterone synthase” (J Med Chem, 2005).

Series [1] deals with T1, Cytochrome P450 11B2, mitochondrial (Homo sapiens, UniProt P19099).
T1 sequence (P19099 whole entry): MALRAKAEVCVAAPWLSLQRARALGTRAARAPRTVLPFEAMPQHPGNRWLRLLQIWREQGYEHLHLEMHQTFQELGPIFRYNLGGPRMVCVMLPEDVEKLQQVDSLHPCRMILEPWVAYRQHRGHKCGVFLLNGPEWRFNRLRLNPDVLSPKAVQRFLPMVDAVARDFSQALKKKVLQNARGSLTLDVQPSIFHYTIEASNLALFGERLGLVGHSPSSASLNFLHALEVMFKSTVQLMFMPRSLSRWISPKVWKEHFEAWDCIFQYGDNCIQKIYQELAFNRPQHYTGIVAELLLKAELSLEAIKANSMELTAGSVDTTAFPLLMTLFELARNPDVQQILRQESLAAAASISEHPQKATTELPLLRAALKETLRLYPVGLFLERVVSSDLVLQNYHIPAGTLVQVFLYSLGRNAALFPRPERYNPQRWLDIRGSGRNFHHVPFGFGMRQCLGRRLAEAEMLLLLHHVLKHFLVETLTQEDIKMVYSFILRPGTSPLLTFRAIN
Briefly: In vitro inhibitory concentration against human CYP11B2 expressed in V79MZh hamster fibroblasts incubated with 100 nM of substrate deoxy-corticosterone in presence of the compound. A digest of the protocol: (§1)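 Intact V79 MZh hamster fibroblasts expressing human CYP11B1 or CYP11B2, incubated with [4-14C]-11-deoxycorticosterone (100 nM) and inhibitor at no fewer than three concentrations to give IC50. Stopped with ethyl acetate, shaken, centrifuged (10 000g, 2 min); steroids in organic phase analysed by HPTLC/phosphoimager. Mean of four determinations, standard deviation less than 5%.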

The species entered for series [2] is Homo sapiens. The series can be described thus: In vitro IC50 ratio against human CYP11B1 to that of human CYP11B2. A digest of the protocol: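 IC50 ratio from V79 MZh hamster fibroblasts expressing human CYP11B1 or CYP11B2, each incubated with [4-14C]-11-deoxycorticosterone (100 nM) and inhibitor at no fewer than three concentrations; steroids extracted into ethyl acetate and quantified by HPTLC with phosphoimaging.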

Series [3] has as its target T2, Cytochrome P450 11B1, mitochondrial (Homo sapiens, UniProt P15538).
T2 sequence (P15538 whole entry): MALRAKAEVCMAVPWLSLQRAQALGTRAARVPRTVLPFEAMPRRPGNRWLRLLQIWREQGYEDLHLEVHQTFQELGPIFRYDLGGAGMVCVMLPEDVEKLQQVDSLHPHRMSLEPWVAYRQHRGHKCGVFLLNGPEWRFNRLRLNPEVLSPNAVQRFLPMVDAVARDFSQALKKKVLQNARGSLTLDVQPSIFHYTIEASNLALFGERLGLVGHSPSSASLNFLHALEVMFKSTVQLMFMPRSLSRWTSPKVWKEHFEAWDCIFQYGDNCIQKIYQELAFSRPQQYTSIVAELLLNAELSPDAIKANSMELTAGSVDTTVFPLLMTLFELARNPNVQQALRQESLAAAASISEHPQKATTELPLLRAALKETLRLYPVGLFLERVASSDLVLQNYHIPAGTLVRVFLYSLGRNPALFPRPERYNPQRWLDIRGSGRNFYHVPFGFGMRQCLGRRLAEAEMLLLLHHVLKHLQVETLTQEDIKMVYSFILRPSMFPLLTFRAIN
Briefly: (§2) In vitro inhibitory concentration against human CYP11B1 expressed in V79 MZh hamster fibroblasts incubated with 100 nM of substrate deoxy-corticosterone in presence of the compound.

Series [4] deals with T3, CYP17 (Homo sapiens, UniProt P05093).
T3 sequence (P05093 whole entry): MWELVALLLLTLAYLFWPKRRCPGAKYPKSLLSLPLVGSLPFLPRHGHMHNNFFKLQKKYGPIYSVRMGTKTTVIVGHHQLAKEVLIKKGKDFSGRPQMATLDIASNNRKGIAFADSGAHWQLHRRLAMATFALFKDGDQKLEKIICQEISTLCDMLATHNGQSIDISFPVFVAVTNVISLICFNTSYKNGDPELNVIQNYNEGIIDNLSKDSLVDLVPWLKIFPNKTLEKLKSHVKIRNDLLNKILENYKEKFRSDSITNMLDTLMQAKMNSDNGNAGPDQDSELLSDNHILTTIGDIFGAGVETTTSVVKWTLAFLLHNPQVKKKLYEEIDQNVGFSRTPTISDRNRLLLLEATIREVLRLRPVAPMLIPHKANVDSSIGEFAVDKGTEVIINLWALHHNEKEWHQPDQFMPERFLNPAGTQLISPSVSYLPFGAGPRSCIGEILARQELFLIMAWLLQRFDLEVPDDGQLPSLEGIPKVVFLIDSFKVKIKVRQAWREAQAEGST
Briefly: In vitro inhibition of human CYP17 expressed in Escherichia coli incubated with 2.5 uM of substrate progesterone in presence of 2.5 uM of compound. The note with it: probe progesterone.

The target in series [5] is T1, Cytochrome P450 11B2, mitochondrial. Briefly: In vitro inhibitory concentration against human CYP11B2 expressed in V79 MZh hamster fibroblasts incubated with 100 nM of substrate deoxy-corticosterone in presence of the compound. A digest of the protocol: as §1
Series [6] shares this target. Briefly: In vitro inhibition of human CYP11B2 expressed in Schizosaccharomyces pombe incubated with 100 nM of substrate deoxy-corticosterone in presence of 500 nM of compound.
The target of series [7] is T4, Aromatase (Homo sapiens, UniProt P11511).
T4 sequence (P11511 whole entry): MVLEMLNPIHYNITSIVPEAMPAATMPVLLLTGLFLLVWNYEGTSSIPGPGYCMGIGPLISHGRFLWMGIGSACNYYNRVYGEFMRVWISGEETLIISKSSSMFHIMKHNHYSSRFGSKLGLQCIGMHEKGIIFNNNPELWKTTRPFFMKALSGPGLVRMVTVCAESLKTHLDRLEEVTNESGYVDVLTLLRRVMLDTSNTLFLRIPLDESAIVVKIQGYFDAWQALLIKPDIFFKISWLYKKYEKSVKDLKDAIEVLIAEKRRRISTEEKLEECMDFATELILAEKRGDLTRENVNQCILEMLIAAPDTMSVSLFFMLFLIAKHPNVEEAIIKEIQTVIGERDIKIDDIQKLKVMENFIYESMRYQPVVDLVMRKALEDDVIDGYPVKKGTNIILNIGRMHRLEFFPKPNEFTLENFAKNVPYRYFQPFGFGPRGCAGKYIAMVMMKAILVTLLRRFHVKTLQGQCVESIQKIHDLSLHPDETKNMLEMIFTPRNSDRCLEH
The series can be described thus: In vitro inhibitory concentration against human placental CYP19 incubated with 500 nM of substrate androstenedione in presence of the compound.

Series [8] addresses T5, CYP11B1 (Homo sapiens, UniProt P15538).
T5 sequence (P15538 whole entry): T2 sequence (P15538 whole entry)
Described as §2. The note with it: human, V79 MZh hamster fibroblasts expressing human CYP11B1, probe deoxy-corticosterone.

Series [9] deals with CYP11B2 (Homo sapiens). The series can be described thus: In vitro inhibitory concentration against human CYP11B2 expressed in V79 MZh hamster fibroblasts incubated with 100 nM of substrate deoxy-corticosterone in presence of the compound. The note with it: V79 MZh hamster fibroblasts expressing human CYP11B2, probe deoxy-corticosterone.

SMILES strings stand for the structures.

As for `C(=C1\CCc2ccccc21)/c1ccncc1`, the concentration for half-maximal inhibition (IC50) (commonly the midpoint of a concentration-inhibition curve) in [1] stood at 18 nM; in series [3] it was 931 nM. Besides, the Selectivity ratio in series [2] came out at 1.4.
For `Fc1ccc2c(c1)CC/C2=C/c1ccncc1`, in that order: 29 nM, 34 nM and 7.6.
For the molecule `C(=C1/CCc2ccccc21)/c1cccnc1`, the inhibition (usually how much of the control response was suppressed) at 2.5 µM in [4] is 14%. Further, the Selectivity ratio in series [2] was determined as 80.7. Further, the IC50 in [5] was determined as 11 nM.
In the case of `Cc1ccc2c(c1)/C(=C/c1cccnc1)CC2`, in series [4], the inhibition at 2.5 µM turned out to be 3%. Moreover, in series [6], the inhibition at 0.5 µM came out at 27%. In addition, the IC50 in series [7] turned out to be 3930 nM.
Take `C/C(=C1/CCc2cc(F)ccc21)c1cccnc1`: the Selectivity ratio in series [2] came out at 1.7. The concentration for half-maximal inhibition (IC50) in series [3] was found to be 96 nM. In addition, the inhibition at 0.5 µM in series [6] was 67%.
With `Fc1ccc2c(c1)CC/C2=C\c1cncnc1`, the IC50 came to 27 nM in series [1] and 3180 nM in series [8]. Also, in series [2], the Selectivity ratio came to 118.
Turning to `C(=C1/CCCc2ccccc21)/c1ccncc1`, the IC50 was determined as 15 nM in series [1], 143 nM in [3] and 650 nM in [7]. Besides, in series [2], the Selectivity ratio was 2. In [6], the inhibition at 0.5 µM turned out to be 54%.
For `Clc1ccc2c(c1)CC/C2=C\c1ccncc1`, the IC50 in series [1] and in series [3] was 1520 nM each time.
With `Fc1ccc2c(c1)CC/C2=C\c1ccncc1`, the IC50 is 15 nM in series [1] and 1100 nM in [3]. Also, the Selectivity ratio in series [2] was 0.3.
In the case of `CC1C/C(=C/c2cccnc2)c2ccccc21` (stereo unspecified), the IC50 in [5] stood at 41 nM; in [7], 2800 nM. Further, the inhibition at 0.5 µM in series [6] was 15%.
Take `Fc1ccc2c(c1)CC/C2=C/c1cccc2cnccc12`: the half-inhibitory concentration (IC50) turned out to be 65 nM in [1] and 26 nM in series [9]. In series [2], the Selectivity ratio came to 14.4.
Consider `Fc1cccc2c1CC/C2=C/c1cccnc1`, for which the inhibition at 2.5 µM in series [4] came to 53%. Besides, in series [6], the inhibition at 0.5 µM was determined as 40%. The IC50 in series [7] amounted to 180 nM.
As for `Brc1ccc2c(c1)CC/C2=C\c1ccncc1`, the IC50 in [1] is 24 nM; in series [3] it was 2640 nM; in [7] it was more than 36000 nM. Also, the Selectivity ratio in series [2] is 0.4.
Turning to `Brc1ccc2c(c1)CC/C2=C/c1ccncc1`, the IC50 stood at 56 nM in series [1], 484 nM in series [3] and 3400 nM in series [7]. In series [2], the Selectivity ratio worked out at 1.8. In addition, the inhibition at 0.5 µM in series [6] is 40%.
For the molecule `COc1cc2c(cc1OC)/C(=C/c1cccnc1)CCC2`, in [4], the inhibition at 2.5 µM came out at 6%. The inhibition at 0.5 µM in series [6] amounted to 5%. The IC50 in series [7] came out at 980 nM.
In the case of `C(=C1/CCc2cc(OCc3ccccc3)ccc21)/c1cccnc1`, the inhibition at 2.5 µM in [4] worked out at 1%. The inhibition at 0.5 µM in [6] is 0%. Also, the IC50 in series [7] is more than 36000 nM.
For the molecule `Fc1ccc2c(c1)CC/C2=C\c1cccc2cnccc12`, the IC50 came out at 57 nM in series [1] and 58 nM in series [8]. Moreover, the Selectivity ratio in series [2] is 19.5.
As to `C(=C1\CCc2ccccc21)/c1cccnc1`, the IC50 in series [1] was determined as 92 nM; in [3], 87 nM; in series [7] it was 3550 nM. Moreover, the inhibition at 2.5 µM in series [4] was 33%. Moreover, the Selectivity ratio in series [2] came to 0.9. For the same molecule, the inhibition at 0.5 µM in series [6] was 83%.
